From ChEMBL document CHEMBL4613314, “Exploring the Implication of DDX3X in DENV Infection: Discovery of the First-in-Class DDX3X Fluorescent Inhibitor” (ACS Med Chem Lett, 2020)
Active and inactive are the calls of the source. The rule behind the calls is not given here.

How the values were obtained:
[1] = Cytotoxicity against human HuH7 cells assessed as reduction in cell viability by measuring ATP level measured after 72 hrs by CellTiter-Glo luminescent assay; assay type: cell-based, Huh-7
How it was run: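 Huh-7 cells; viable cell number determined from cellular ATP content by CellTiter-Glo 2.0 luminescence; CC50 derived.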

[2] = system: dengue virus type 2; assay: Antiviral activity against Dengue virus serotype 2 New Guinea C infected at 50 TCID50 in human HuH7 cells assessed as inhibition of viral replication and 72 hrs later re-infected pre-seeded HuH7 cells with viral supernatant collected from previous infected and measured after 72 hrs by immunodetection assay; assay type: functional, organism-based; details: Huh-7, 72 h
How it was run: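 Huh-7 cells infected with 50 TCID50 DENV-2 in presence of serial compound dilutions; after 72 h supernatants used to infect preseeded Huh-7 cells for a second infection cycle; replication read after further 72 h by immunoenzymatic assay with monoclonal antibody to conserved viral E antigen region. IC50 from at least two experiments, mean ± SD.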

[3] = target: T1, ATP-dependent RNA helicase DDX3X (Homo sapiens, UniProt O00571); assay: Inhibition of recombinant full length human His-tagged DDX3X expressed in Escherichia coli using dsRNA as substrate measured after 40 mins in presence of ATP by FRET assay
Target sequence in this assay (O00571 whole entry): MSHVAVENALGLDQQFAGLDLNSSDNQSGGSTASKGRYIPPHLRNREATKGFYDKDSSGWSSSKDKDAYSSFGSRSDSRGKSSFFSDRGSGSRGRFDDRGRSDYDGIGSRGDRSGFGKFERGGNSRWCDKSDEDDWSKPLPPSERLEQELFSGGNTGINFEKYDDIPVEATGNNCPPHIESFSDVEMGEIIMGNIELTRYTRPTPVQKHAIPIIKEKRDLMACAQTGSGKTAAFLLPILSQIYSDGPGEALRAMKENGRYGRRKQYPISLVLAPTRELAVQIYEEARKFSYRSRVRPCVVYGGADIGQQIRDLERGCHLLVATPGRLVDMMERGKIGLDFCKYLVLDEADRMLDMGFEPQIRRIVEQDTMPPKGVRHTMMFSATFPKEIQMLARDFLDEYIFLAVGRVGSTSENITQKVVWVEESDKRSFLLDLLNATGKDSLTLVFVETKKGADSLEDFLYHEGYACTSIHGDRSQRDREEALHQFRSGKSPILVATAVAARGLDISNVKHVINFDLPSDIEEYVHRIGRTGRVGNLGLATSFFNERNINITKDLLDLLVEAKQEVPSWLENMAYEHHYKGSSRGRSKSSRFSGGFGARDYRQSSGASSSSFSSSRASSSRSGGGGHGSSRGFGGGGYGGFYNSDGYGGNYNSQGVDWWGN

[4] = in vitro; details: human
[5] = system: dengue virus type 2; assay: Antiviral activity against Dengue virus serotype 2 New Guinea C infected at 100 TCID50 in human HuH7 cells assessed as cytopathic effect by measuring increase in viable cells at 0.1 to 20 uM measured up to 24 hrs by Alexa fluor 488 based confocal microscopy; assay type: functional, organism-based; details: Huh-7
[6] = system: dengue virus type 2; assay: Antiviral activity against Dengue virus serotype 2 New Guinea C infected at 100 TCID50 in human HuH7 cells assessed as reduction in number of NS3 positive cells at 0.1 to 20 uM measured up to 24 hrs by Alexa fluor 488 dye based confocal microscopy; assay type: functional, organism-based; details: Huh-7
[7] = system: dengue virus type 2; assay: Antiviral activity against Dengue virus serotype 2 New Guinea C infected at 100 TCID50 in human HuH7 cells assessed as reduction in number of dsRNA positive cells at 0.1 to 20 uM measured up to 24 hrs by Alexa fluor 488 dye based confocal microscopy; assay type: functional, organism-based; details: Huh-7
[8] = system: dengue virus type 2; assay: Antiviral activity against Dengue virus serotype 2 New Guinea C infected at 100 TCID50 in human HuH7 cells assessed as reduction in number of NS5 positive cells at 0.1 to 20 uM measured up to 24 hrs by Alexa fluor 488 dye based confocal microscopy; assay type: functional, organism-based; details: Huh-7
[9] = target: T1, ATP-dependent RNA helicase DDX3X; assay: Induction of DDX3X recruitment in human HuH7 cells infected with 100 TCID50 of Dengue virus serotype 2 New Guinea C assessed as increase in DDX3X expression in perinuclear region at 20 uM measured at 48 to 72 hrs post-infection by Alexa fluor 488 dye based confocal microscopy; assay type: cell-based; details: Huh-7
How it was run: (§1)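 DENV-2-infected Huh-7 cells (100 TCID50) treated with fluorescent inhibitor at 20 μM; immunostained for DDX3X or NS5 and examined by confocal microscopy over time up to 72 h p.i.; viable cell number and NS5-positive cell number scored.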
Target sequence in this assay (O00571 2-662 limits assumed): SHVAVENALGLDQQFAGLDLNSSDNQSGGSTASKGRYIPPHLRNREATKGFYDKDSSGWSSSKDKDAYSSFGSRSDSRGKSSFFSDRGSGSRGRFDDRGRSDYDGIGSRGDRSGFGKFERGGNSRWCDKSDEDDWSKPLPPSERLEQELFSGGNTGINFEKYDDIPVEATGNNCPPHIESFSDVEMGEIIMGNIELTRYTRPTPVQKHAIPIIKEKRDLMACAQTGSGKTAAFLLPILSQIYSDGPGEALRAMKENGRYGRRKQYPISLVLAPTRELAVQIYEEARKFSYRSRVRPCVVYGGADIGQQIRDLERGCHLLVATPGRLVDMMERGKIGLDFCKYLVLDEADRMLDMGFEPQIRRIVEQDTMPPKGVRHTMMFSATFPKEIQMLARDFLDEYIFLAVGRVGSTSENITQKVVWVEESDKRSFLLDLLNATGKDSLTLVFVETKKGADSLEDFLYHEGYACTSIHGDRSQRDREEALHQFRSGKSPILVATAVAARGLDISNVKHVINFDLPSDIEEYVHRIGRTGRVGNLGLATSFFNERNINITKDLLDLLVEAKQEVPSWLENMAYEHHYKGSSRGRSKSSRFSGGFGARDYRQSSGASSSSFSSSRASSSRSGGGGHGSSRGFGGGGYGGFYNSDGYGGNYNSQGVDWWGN

[10] = system: dengue virus type 2; assay: Antiviral activity against Dengue virus serotype 2 New Guinea C infected at 100 TCID50 in human HuH7 cells assessed as reduction of NS5 positive cells at 20 uM measured at 48 to 72 hrs post-infection by Alexa fluor 488 dye based confocal microscopy; assay type: functional, organism-based; details: Huh-7; how it was run: as §1
[11] = target: T1, ATP-dependent RNA helicase DDX3X; assay: Induction of DDX3X recruitment in human HuH7 cells infected with 100 TCID50 of Dengue virus serotype 2 New Guinea C assessed as colocalization of DDX3X in perinuclear region at 20 uM measured at 6 to 24 hrs post-infection by Alexa fluor 488 dye based confocal microscopy; assay type: cell-based; details: Huh-7
How it was run: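 Huh-7 cells infected with DENV-2 at 100 TCID50, treated with fluorescent inhibitor at 20 μM; fixed at 0, 6, 12 and 24 h p.i., permeabilized, immunostained for DDX3 or NS5 (Alexa Fluor 568 secondary) and examined by confocal microscopy for colocalization with the probe.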
Target sequence in this assay (O00571 2-662 limits assumed): as above

[12] = system: dengue virus type 2; assay: Antiviral activity against Dengue virus serotype 2 New Guinea C infected at 100 TCID50 in human HuH7 cells assessed as cytoplasmic localization of NS5 followed by movement to nucleus at 20 uM measured at 6 hrs post-infection by […]; assay type: functional, organism-based; details: Huh-7
[13] = system: dengue virus type 2; assay: Antiviral activity against Dengue virus serotype 2 New Guinea C infected at 100 TCID50 in human HuH7 cells assessed as increase in viable cells at 20 uM measured at 48 to 72 hrs post-infection by Alexa fluor 488 dye based confocal microscopy; assay type: functional, organism-based; details: Huh-7; how it was run: as §1

CCCCc1cn(-c2cccc(S(=O)(=O)Nc3ccccc3OC)c2)nn1
CC50 at 72 h [1]: 79 µM
IC50 [2]: 6.3 µM
IC50 [3]: 0.18 µM

CCCC(C)C(F)c1cn(-c2ccc(NC(=O)Nc3ccccc3C(F)(F)F)cc2)nn1 (stereo not given)
IC50 [3]: 1.05 µM

CCOCc1cn(-c2cccc(S(=O)(=O)Nc3ccccc3NS(C)(=O)=O)c2)nn1
CC50 at 72 h [1]: 87 µM
IC50 [2]: 8.3 µM
IC50 [3]: 0.08 µM
selectivity ratio at 72 h ([4]; HuH7 cells): 10.5

CCOCc1cn(-c2cccc(S(=O)(=O)Nc3cccc(C(=O)O)c3)c2)nn1
CC50 at 72 h [1]: 7 µM
IC50 [2]: > 7 µM

CCCCc1cn(-c2cccc(S(=O)(=O)Nc3cccc4cnccc34)c2)nn1
CC50 at 72 h [1]: 30 µM
IC50 [2]: 2.3 µM
IC50 [3]: 0.12 µM

CC(C)CCc1cn(-c2ccc(NC(=O)Nc3ccccc3F)cc2)nn1
CC50 at 72 h [1]: 200 µM
IC50 [2]: 0.9 µM
selectivity ratio at 72 h ([4]; HuH7 cells): 222

CCCCc1cn(-c2ccc(NC(=O)Nc3ccccc3NS(C)(=O)=O)cc2)nn1
CC50 at 72 h [1]: 35 µM
IC50 [2]: 2.5 µM
IC50 [3]: 0.06 µM
selectivity ratio at 72 h ([4]; HuH7 cells): 14

NC(=O)c1ncn([C@@H]2O[C@H](CO)[C@@H](O)[C@H]2O)n1 [RIBAVIRIN]
CC50 at 72 h [1]: 100 µM
IC50 [2]: 4 µM
selectivity ratio at 72 h [4]: 25

CC(C)CCc1cn(-c2ccc(NC(=O)Nc3ccc(F)cc3)cc2)nn1
IC50 [3]: 1.9 µM

CCCCc1cn(-c2ccc(NC(=O)Nc3ccccc3C)cc2)nn1
IC50 [2]: 2.55 µM

CCOCc1cn(-c2cccc(S(=O)(=O)Nc3cccc(C(=O)OCC)c3)c2)nn1
CC50 at 72 h [1]: 100 µM
IC50 [2]: 4.3 µM
IC50 [3]: 0.005 µM
selectivity ratio at 72 h ([4]; HuH7 cells): 23.2

COc1cc(-n2cc(CCC(C)C)nn2)ccc1NC(=O)Nc1ccccc1C(F)(F)F
IC50 [3]: 1.05 µM

CCOCc1cn(-c2cccc(S(=O)(=O)Nc3ccccc3C(F)(F)F)c2)nn1
Activity [5]: Active
CC50 at 72 h [1]: 150 µM
IC50 [2]: 2.6 µM
Activity [6]: Active
Activity [7]: Active
Activity [8]: Active

CC(C)OC(=O)[C@H](C)N[P@](=O)(OC[C@H]1O[C@@H](n2ccc(=O)[nH]c2=O)[C@](C)(F)[C@@H]1O)Oc1ccccc1 [SOFOSBUVIR]
CC50 at 72 h [1]: 200 µM
IC50 [2]: 3.8 µM
selectivity ratio at 72 h ([4]; HuH7 cells): 52.6

CCCCc1cn(-c2cccc(S(=O)(=O)Nc3ccccc3C(F)(F)F)c2)nn1
CC50 at 72 h [1]: 18 µM
IC50 [2]: 6.1 µM
selectivity ratio at 72 h ([4]; HuH7 cells): 3

CCOCc1cn(-c2cccc(S(=O)(=O)Nc3ccccc3N3CCOCC3)c2)nn1
CC50 at 72 h [1]: 100 µM
IC50 [2]: 5.3 µM
IC50 [3]: 0.06 µM
selectivity ratio at 72 h ([4]; HuH7 cells): 18.9

CCCCCCc1cn(-c2ccc(NC(=O)Nc3ccccc3C(F)(F)F)cc2)nn1
CC50 at 72 h [1]: 170 µM
IC50 [2]: 2.7 µM
IC50 [3]: 0.3 µM
selectivity ratio at 72 h ([4]; HuH7 cells): 62.9

CCOCc1cn(-c2ccc(NC(=O)Nc3cccc(F)c3)cc2)nn1
CC50 at 72 h [1]: 145 µM
IC50 [2]: > 145 µM
IC50 [3]: 21.2 µM

CC(=O)CCc1cn(-c2ccc(NC(=O)Nc3cccc(F)c3)cc2)nn1
CC50 at 72 h [1]: 20 µM
IC50 [2]: 0.3 µM
IC50 [3]: 2.4 µM
selectivity ratio at 72 h ([4]; HuH7 cells): 64.7

O=C1OC2(c3ccc(O)cc3Oc3cc(O)ccc32)c2cc(NC(=S)NCCOCc3cn(-c4cccc(S(=O)(=O)Nc5ccccc5C(F)(F)F)c4)nn3)ccc21
Activity [9]: Active
Activity [10]: Active
CC50 at 72 h [1]: 140 µM
Activity [11]: Active
IC50 [2]: 28.2 µM
Activity [12]: Active
Activity [13]: Active

O=C(Nc1ccc(-n2cc(CF)nn2)cc1)Nc1ccccc1C(F)(F)F
IC50 [3]: 2.2 µM

Cc1ccccc1NC(=O)Nc1ccc(-n2cc(CCC(C)C)nn2)cc1
CC50 at 72 h [1]: 170 µM
IC50 [2]: 1.4 µM
IC50 [3]: 0.17 µM
selectivity ratio at 72 h ([4]; HuH7 cells): 121

COc1cc(NC(=O)Nc2ccccc2C(F)(F)F)ccc1-n1cc(CCC(C)C)nn1
IC50 [3]: 0.3 µM

CCCCc1cn(-c2ccc(NC(=O)Nc3cccc(F)c3)cc2)nn1
CC50 at 72 h [1]: 200 µM
IC50 [2]: 10.5 µM
IC50 [3]: 0.6 µM
selectivity ratio at 72 h ([4]; HuH7 cells): 19

CC(C)CCc1cn(-c2ccc(NC(=O)Nc3cccc(F)c3)cc2)nn1
CC50 at 72 h [1]: 200 µM
IC50 [2]: 2.5 µM
selectivity ratio at 72 h ([4]; HuH7 cells): 80

CCCCc1cn(-c2cccc(S(=O)(=O)Nc3ccccc3O)c2)nn1
CC50 at 72 h [1]: 150 µM
IC50 [2]: 1.6 µM
IC50 [3]: 0.4 µM
